Experimental data: ChEMBL document CHEMBL1134392, “Novel p-arylthio cinnamides as antagonists of leukocyte function-associated antigen-1/intracellular adhesion molecule-1 interaction. 2. Mechanism of inhibition and structure-based improvement of pharmaceutical properties” (J Med Chem, 2001)
Values after ≈ are worked out from the molar mass of the structure shown. Each block holds one compound with its values, some of them ahead of it.

Tests used:
[1] = molecular target: T1, Intercellular adhesion molecule (ICAM-1), Integrin alpha-L/beta-2 (Homo sapiens, UniProt P05107+P20701); experiment: Inhibition of JY-8 cell adhesion via leukocyte function associated antigen 1 (LFA-1) to ICAM-1, range (120-140); type: cell-based
[2] = molecular target: T1, Intercellular adhesion molecule (ICAM-1), Integrin alpha-L/beta-2; experiment: Inhibition of JY-8 cell adhesion via leukocyte function associated antigen 1 (LFA-1) to ICAM-1; type: cell-based
[3] = Dissociation constant was determined; type: physicochemical
[4] = molecular target: Integrin alpha-L (Homo sapiens); experiment: Binding affinity to leukocyte function associated antigen 1 (LFA-1) I domain by NMR
[5] = molecular target: T1, Intercellular adhesion molecule (ICAM-1), Integrin alpha-L/beta-2; experiment: Inhibition of JY-8 cell adhesion via leukocyte function associated antigen 1 (LFA-1) to ICAM-1, range (110-140)
[6] = molecular target: T1, Intercellular adhesion molecule (ICAM-1), Integrin alpha-L/beta-2; experiment: Inhibition of JY-8 cell adhesion via leukocyte function associated antigen 1 (LFA-1) to ICAM-1, range (370-470); type: cell-based
[7] = molecular target: T1, Intercellular adhesion molecule (ICAM-1), Integrin alpha-L/beta-2; experiment: Inhibition of JY-8 cell adhesion via leukocyte function associated antigen 1 (LFA-1) to ICAM-1, range (90-100); type: cell-based
[8] = Pharmacokinetic parameter was evaluated which is represented as AUC when administered orally a dose of 5 mg/kg; range (4.2-8.8); type: ADME, organism-based; design: dose 5 mg/kg, route oral; conditions: in vivo, po
[9] = Pharmacokinetic parameter was evaluated after oral administration of 5 mg/kg; range (4-8); type: ADME, organism-based; design: dose 5 mg/kg, route oral; conditions: in vivo
[10] = Mean Cmax in rats after 5 mg/kg oral dose, range (0.4-0.8); type: ADME, organism-based; design: dose 5 mg/kg, route oral; conditions: rat, in vivo
[11] = Half life when administered 5 mg/kg orally; range (4.1-5.5); type: ADME, organism-based; design: dose 5 mg/kg; conditions: in vivo, po
[12] = solubility was determined; type: physicochemical
How it was run: (§1)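 Excess solid removed by filtration. The saturated solution was diluted and drug concentration measured by UV spectrophotometry.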

[13] = molecular target: T1, Intercellular adhesion molecule (ICAM-1), Integrin alpha-L/beta-2
[14] = Mean Cmax in rats after 5 mg/kg oral dose, range (0.17-0.20); type: ADME, organism-based; design: dose 5 mg/kg, route oral; conditions: rat, in vivo
[15] = molecular target: T1, Intercellular adhesion molecule (ICAM-1), Integrin alpha-L/beta-2; experiment: Inhibition of JY-8 cell adhesion via leukocyte function associated antigen 1 (LFA-1) to ICAM-1, range (30-60); type: cell-based
[16] = Half life when administered 5 mg/kg orally; range (0.99-1.14); type: ADME, organism-based; design: dose 5 mg/kg; conditions: in vivo, po
[17] = Pharmacokinetic parameter was evaluated which is represented as AUC when administered 5 mg/kg intravenously; range (2.1-2.3); type: ADME, organism-based; design: dose 5 mg/kg, route intravenous; conditions: in vivo, iv
[18] = Pharmacokinetic parameter was evaluated after oral administration of 5 mg/kg; range (0.2-1); type: ADME, organism-based; design: dose 5 mg/kg, route oral; conditions: in vivo
[19] = Bioavailability was evaluated after oral administration of 5 mg/kg; range (8.7-15.8); type: ADME, organism-based; conditions: eutheria, in vivo
[20] = Half life when administered intravenously; range (0.3-1.79); type: ADME, organism-based; conditions: in vivo, iv
[21] = Pharmacokinetic parameter was evaluated which is represented as AUC when administered 5 mg/Kg orally; range (0.19-0.35); type: ADME; conditions: in vivo, po
[22] = Pharmacokinetic parameter was evaluated which is represented as Vbeta; range (0.9-6); type: ADME
[23] = molecular target: T1, Intercellular adhesion molecule (ICAM-1), Integrin alpha-L/beta-2; experiment: Inhibition of JY-8 cell adhesion via leukocyte function associated antigen 1 (LFA-1) to ICAM-1, range (320-350); type: cell-based
[24] = molecular target: T1, Intercellular adhesion molecule (ICAM-1), Integrin alpha-L/beta-2; experiment: Inhibition of JY-8 cell adhesion via leukocyte function associated antigen 1 (LFA-1) to ICAM-1, range (100-110); type: cell-based
[25] = molecular target: T1, Intercellular adhesion molecule (ICAM-1), Integrin alpha-L/beta-2; remark: listed apart in the source
[26] = solubility in rats; type: ADME; how it was run: as §1
[27] = Bioavailability was evaluated in rats; type: ADME, organism-based; conditions: rat, in vivo
Rattus norvegicus = species: Rattus norvegicus; experiment: Pharmacokinetic parameter was evaluated in rats which is represented as Vbeta; type: ADME, organism-based; conditions: in vivo
[28] = AUC(area under curve) was determined after intravenous administration in rats; type: ADME, organism-based; conditions: rat, plasma
[29] = Half life was determined after intravenous administration; type: ADME, organism-based; conditions: in vivo

T1 sequence (P20701 whole entry): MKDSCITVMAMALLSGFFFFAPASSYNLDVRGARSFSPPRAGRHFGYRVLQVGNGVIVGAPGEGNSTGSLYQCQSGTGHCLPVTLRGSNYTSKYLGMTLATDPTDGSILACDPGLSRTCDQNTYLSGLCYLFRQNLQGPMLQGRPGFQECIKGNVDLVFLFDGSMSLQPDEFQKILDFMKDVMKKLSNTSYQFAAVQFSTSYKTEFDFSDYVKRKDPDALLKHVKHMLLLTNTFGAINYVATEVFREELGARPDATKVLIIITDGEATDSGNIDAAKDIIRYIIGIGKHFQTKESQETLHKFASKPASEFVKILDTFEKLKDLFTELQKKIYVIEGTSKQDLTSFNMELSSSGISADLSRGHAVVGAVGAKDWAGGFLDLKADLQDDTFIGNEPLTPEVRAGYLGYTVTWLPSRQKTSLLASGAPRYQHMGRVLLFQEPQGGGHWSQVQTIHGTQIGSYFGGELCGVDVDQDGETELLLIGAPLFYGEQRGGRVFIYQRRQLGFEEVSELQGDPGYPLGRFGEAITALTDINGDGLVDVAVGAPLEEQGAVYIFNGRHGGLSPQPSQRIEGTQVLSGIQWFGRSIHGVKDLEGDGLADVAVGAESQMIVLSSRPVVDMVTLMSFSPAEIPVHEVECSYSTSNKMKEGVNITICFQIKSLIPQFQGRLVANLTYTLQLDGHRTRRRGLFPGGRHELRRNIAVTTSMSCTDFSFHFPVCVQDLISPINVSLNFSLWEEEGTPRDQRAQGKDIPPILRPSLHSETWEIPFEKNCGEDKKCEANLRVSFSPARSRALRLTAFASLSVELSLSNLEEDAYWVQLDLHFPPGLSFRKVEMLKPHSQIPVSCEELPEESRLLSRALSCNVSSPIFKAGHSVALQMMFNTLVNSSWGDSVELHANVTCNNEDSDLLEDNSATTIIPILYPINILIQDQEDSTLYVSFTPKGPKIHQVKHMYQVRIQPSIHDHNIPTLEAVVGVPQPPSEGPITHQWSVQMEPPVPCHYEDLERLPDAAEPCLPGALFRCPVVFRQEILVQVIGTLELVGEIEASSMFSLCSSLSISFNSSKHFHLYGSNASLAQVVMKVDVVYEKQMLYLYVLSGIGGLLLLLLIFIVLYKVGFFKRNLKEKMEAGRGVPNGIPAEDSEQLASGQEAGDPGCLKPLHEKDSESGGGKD
T1 sequence (P05362 whole entry, further chain): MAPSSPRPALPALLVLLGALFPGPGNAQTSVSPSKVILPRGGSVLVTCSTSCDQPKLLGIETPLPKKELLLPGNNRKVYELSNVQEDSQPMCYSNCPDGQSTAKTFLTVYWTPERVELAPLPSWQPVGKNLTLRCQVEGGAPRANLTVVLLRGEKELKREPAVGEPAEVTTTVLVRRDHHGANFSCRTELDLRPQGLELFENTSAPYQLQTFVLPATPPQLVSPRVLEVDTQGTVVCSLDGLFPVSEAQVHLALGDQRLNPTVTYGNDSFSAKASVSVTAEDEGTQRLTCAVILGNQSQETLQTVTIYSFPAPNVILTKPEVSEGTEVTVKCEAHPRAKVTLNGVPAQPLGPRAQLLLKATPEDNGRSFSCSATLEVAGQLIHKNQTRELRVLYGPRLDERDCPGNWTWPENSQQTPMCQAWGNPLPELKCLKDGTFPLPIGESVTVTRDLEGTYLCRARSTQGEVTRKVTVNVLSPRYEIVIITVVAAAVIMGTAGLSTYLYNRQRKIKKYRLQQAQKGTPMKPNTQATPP
T1 sequence (P05107 whole entry): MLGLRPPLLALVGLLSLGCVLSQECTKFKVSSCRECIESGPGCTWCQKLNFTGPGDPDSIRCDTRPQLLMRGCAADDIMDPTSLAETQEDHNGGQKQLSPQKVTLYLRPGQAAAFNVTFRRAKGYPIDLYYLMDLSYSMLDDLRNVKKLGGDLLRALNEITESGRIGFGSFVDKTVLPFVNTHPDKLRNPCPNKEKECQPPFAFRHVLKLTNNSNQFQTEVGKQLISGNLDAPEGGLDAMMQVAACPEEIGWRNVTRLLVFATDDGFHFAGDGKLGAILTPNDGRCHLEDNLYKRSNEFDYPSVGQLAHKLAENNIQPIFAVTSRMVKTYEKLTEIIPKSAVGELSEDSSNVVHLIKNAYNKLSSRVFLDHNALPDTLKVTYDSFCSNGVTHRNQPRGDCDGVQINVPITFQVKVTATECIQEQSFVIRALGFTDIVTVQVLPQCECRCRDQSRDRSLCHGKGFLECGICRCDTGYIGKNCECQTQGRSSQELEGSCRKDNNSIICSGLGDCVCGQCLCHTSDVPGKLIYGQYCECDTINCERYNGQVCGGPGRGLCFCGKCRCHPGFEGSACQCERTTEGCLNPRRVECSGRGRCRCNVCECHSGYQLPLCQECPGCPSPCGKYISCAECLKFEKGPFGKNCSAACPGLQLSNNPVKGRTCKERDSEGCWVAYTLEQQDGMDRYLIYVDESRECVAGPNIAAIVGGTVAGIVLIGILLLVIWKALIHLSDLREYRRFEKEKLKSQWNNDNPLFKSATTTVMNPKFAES

IC50 [1]: 0.13 µM
Compound: CCn1ccc2cccc(Sc3ccc(/C=C/C(=O)N4CCN(C(C)=O)CC4)cc3Cl)c21

IC50 [2]: 2.3 µM
Kd [3]: < 20 µM
Compound: Nc1ccc(Sc2ccc3ccccc3c2Cl)c(Cl)c1

Compound: c1ccc2c(c1)OCCO2
Kd [4]: 10000 µM

Compound: CC(=O)N1CCN(C(=O)/C=C/c2ccc(Sc3ccc4c(c3)OCO4)c(Cl)c2)CC1
IC50 [5]: 0.12 µM

IC50 [6]: 0.42 µM
Compound: CC(=O)N1CCN(C(=O)/C=C/c2ccc(Sc3ccc4[nH]cc(CN(C)C)c4c3)c(Cl)c2)CC1

Compound: CC(=O)N1CCN(C(=O)/C=C/c2ccc(Sc3cccc4ccn(C)c34)c(Cl)c2)CC1
IC50 [2]: 0.07 µM

IC50 [2]: 0.51 µM
Compound: CC(=O)N1CCN(C(=O)/C=C/c2ccc(Sc3ccc4c(c3)OCC(C(=O)N(C)C)O4)c(Cl)c2)CC1 (stereo unspecified)

IC50 [2]: 0.02 µM
Compound: CC(=O)N1CCN(C(=O)/C=C/c2ccc(Sc3ccc4c(c3)OCC(CO)O4)c(Cl)c2)CC1 (stereo unspecified)

Compound: CCOc1c(Sc2ccc(/C=C/C(=O)N3CCN(C(C)=O)CC3)cc2Cl)cc(Cl)c2cccnc12
IC50 [2]: 0.58 µM

IC50 [2]: 0.02 µM
Compound: CC(=O)N1CCN(C(=O)/C=C/c2ccc(Sc3ccc4c(ccn4C)c3)c(Cl)c2)CC1

IC50 [7]: 0.1 µM
Compound: CCOc1c(Sc2ccc(/C=C/C(=O)N3CCN(C(C)=O)CC3)cc2Cl)ccc2c1OCCO2

Kd [4]: 1400 µM
Compound: Cn1ccc2ccccc21

Compound: CC(=O)N1CCN(C(=O)/C=C/c2ccc(Sc3ccc4[nH]ccc4c3)c(Cl)c2)CC1
AUC [8]: 5800 ng·h/mL
Tmax [9]: 360 min
Cmax [10]: 600 ng/mL
half-life [11]: 282 min
solubility [12]: 0.8 µg/mL (≈ 1.82 µM)
IC50 [13]: 0.02 µM

Cmax [14]: 190 ng/mL
IC50 [15]: 0.04 µM
half-life [16]: 66 min
AUC [17]: 2200 ng·h/mL
Tmax [18]: 30 min
bioavailability [19]: 12.4%
half-life [20]: 33 min
AUC [21]: 280 ng·h/mL
solubility [12]: 4.1 µg/mL (≈ 8.93 µM)
Vbeta [22]: 3 kg⁻¹
Compound: CC(=O)N1CCN(C(=O)/C=C/c2ccc(Sc3ccc4c(c3)OCCO4)c(Cl)c2)CC1

IC50 [23]: 0.33 µM
Compound: CC(=O)N1CCN(C(=O)/C=C/c2ccc(Sc3ccc4c(ccn4CC(=O)O)c3)c(Cl)c2)CC1

IC50 [24]: 0.1 µM
Compound: CCn1cc(CN(C)C)c2cccc(Sc3ccc(/C=C/C(=O)N4CCN(C(C)=O)CC4)cc3Cl)c21

IC50 [2]: 1.2 µM
Compound: CC(=O)N1CCN(C(=O)/C=C/c2ccc(Sc3ccc4c(c3)OCC(C(=O)O)O4)c(Cl)c2)CC1 (stereo unspecified)

Compound: CC(=O)N1CCN(C(=O)/C=C/c2ccc(Sc3cc4[nH]c(O)nc4cc3Cl)c(Cl)c2)CC1
IC50 [25]: 0.79 µM

Compound: CC(=O)N1CCN(C(=O)/C=C/c2ccc(Sc3ccc4cc[nH]c4c3)c(Cl)c2)CC1
IC50 [2]: 0.15 µM

IC50 [15]: 0.06 µM
Compound: COCCn1ccc2cc(Sc3ccc(/C=C/C(=O)N4CCN(C(C)=O)CC4)cc3Cl)ccc21

solubility [26]: 0.9 µg/mL (≈ 1.98 µM)
bioavailability [27]: 0%
Vbeta (Rattus norvegicus): 2 kg⁻¹
AUC [28]: 1900 ng·h/mL
half-life [29]: 24 min
Compound: CC(=O)N1CCN(C(=O)/C=C/c2ccc(Sc3ccccc3C(C)C)c([N+](=O)[O-])c2)CC1 [A-286982]

Kd [4]: 8000 µM
Compound: c1ccc2nsnc2c1 [BENZO[1,2,5]THIADIAZOLE]
